Source: ChEMBL document CHEMBL4828745, “Discovery and Structure-Activity Relationships of Quinazolinone-2-carboxamide Derivatives as Novel Orally Efficacious Antimalarials” (J Med Chem, 2021)
pIC50: −log10 of the molar value. ≈ marks a conversion by molar mass, not a printed value.

Experiments:
[1] = Cytotoxicity against human HEK293 cells assessed as cell viability incubated for 72 hrs by Alamar blue assay; format: cell-based
Outline: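 HEK293 cells handled with the same incubation, compound addition and timing as the 72 h parasite assay. Alamar Blue, diluted in growth medium, was incubated 4 h at 37 °C/5% CO2, then 20 h at room temperature before plate read.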

Plasmodium falciparum = assay: Antiplasmodial activity against Plasmodium falciparum 3D7 infected in human erythrocyte assessed as intraerythrocytic growth inhibition incubated for 72 hrs by DAPI-staining based imaging analysis; format: functional, organism-based; details: 3D7, 72 h
Outline: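 P. falciparum 3D7 cultured in RPMI1640 with hypoxanthine, HEPES, 2.5 mg/mL AlbuMAX II and 5% human serum. Sorbitol-synchronized rings exposed 72 h at 37 °C under 5% CO2/5% O2, then DAPI-stained with saponin/Triton X-100 for 8 h in the dark. High-content imaging with spot detection. Duplicate points. Reference antimalarials run in each assay.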

[2] = Intrinsic clearance in human liver microsomes at […] by LC-MS/MS analysis; format: ADME, Microsome
Outline: (§1)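 Liver microsomes (human, mouse or rat) at 0.4 mg/mL protein, 37 °C, with an NADPH-regenerating system. Compound at 0.25 or 0.5 μM. Acetonitrile/diazepam quench, LC-MS quantitation. CLint from the first-order degradation rate constant.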

[3] = Intrinsic clearance in rat liver microsomes at […] by LC-MS/MS analysis; format: ADME, Microsome; outline: as §1
[4] = Intrinsic clearance in mouse liver microsomes at […] by LC-MS/MS analysis; format: ADME, Microsome; outline: as §1
[5] = Apparent permeability of the compound from apical to basolateral side in human Caco-2 cells at 20 uM measured after 120 mins by LC-MS analysis; format: ADME, cell-based
Outline: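 Caco-2 monolayers, apical-to-basolateral direction, in pH 7.4 HBSS with 20 mM HEPES on both sides. Donor at nominal 20 μM, 0.1% DMSO final. Flux followed over 120 min. Quantified by LC-MS with mass balance to derive Papp.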

[6] = Kinetic solubility of the compound in pH 6.5 phosphate buffer by nephelometry; format: physicochemical; details: read-out: Kinetic_solubility
Outline: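 DMSO stock spiked into pH 6.5 phosphate buffer (1% DMSO final). After 30 min, solubility range estimated by nephelometry.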

Structure (SMILES) | CC50 at 72 h [1] [µM] | pIC50 (Plasmodium falciparum) | CLH [2] [uL/ml.millig] | CLH [3] [uL/ml.millig] | CLH [4] [uL/ml.millig] | Papp A→B at 2 h, 20 µM [5] [×10⁻⁶ cm/s] | solubility kinetic [6] [µg/mL]
CCc1cccc(CNC(=O)c2nc3c(Cl)ccc(COCc4ccc(C(=O)O)cc4)c3c(=O)[nH]2)c1 | > 20 | 6.80 | – | – | – | – | –
COc1cc(CNC(=O)c2nc3ccc(F)c(OCCc4ccc(C(=O)O)cc4)c3c(=O)[nH]2)ccc1F | > 20 | 5.72 | – | – | – | – | –
CCNC(=O)c1ccc(CCOc2c(F)ccc3nc(C(=O)NCc4cccc(CC)c4)[nH]c(=O)c23)cc1 | > 20 | < 4.70 | – | – | – | – | –
O=C(O)c1ccc(CCOc2c(F)ccc3nc(C(=O)NCc4ccccc4)[nH]c(=O)c23)cc1 | > 20 | 5.44 | 7 | 123 | 12 | 16 | 6.3 (≈ 13.7 µM)
COc1cccc(CNC(=O)c2nc3ccc(F)c(OCCc4ccc(N)cc4)c3c(=O)[nH]2)c1 | > 20 | < 4.70 | – | – | – | – | –
CCc1cccc(CNC(=O)c2nc3ccc(F)c(COc4ccc(CC(=O)O)cc4)c3c(=O)[nH]2)c1 | > 20 | < 4.70 | – | – | – | – | –
CCc1ccc(CNC(=O)c2nc3ccc(F)c(OCCc4ccc(C(=O)O)cc4)c3c(=O)[nH]2)cc1 | > 20 | 5.94 | – | – | – | – | –
O=C(O)c1ccc(CCOc2c(F)ccc3nc(C(=O)NCC4CCCCC4)[nH]c(=O)c23)cc1 | > 20 | < 4.70 | 7 | 740 | 62 | 32 | < 1.6
CCc1cccc(CNC(=O)c2nc3cccc(CN(C)Cc4ccc(C(=O)O)cc4)c3c(=O)[nH]2)c1 | > 20 | 5.94 | – | – | – | – | –
CCc1ccccc1CNC(=O)c1nc2ccc(F)c(OCCc3ccc(C(=O)O)cc3)c2c(=O)[nH]1 | > 20 | < 4.70 | – | – | – | – | –
Cc1cc(CNC(=O)c2nc3ccc(F)c(OCCc4ccc(C(=O)O)cc4)c3c(=O)[nH]2)ccc1F | > 20 | 6.23 | – | – | – | – | –
COc1cccc(CNC(=O)c2nc3cccc(COCc4ccc(C(=O)O)cc4)c3c(=O)[nH]2)c1 | > 20 | 6.74 | – | – | – | – | –
CCc1cccc(CNC(=O)c2nc3cc(COCc4ccc(C(=O)O)cc4)ccc3c(=O)[nH]2)c1 | > 20 | < 4.70 | – | – | – | – | –
CCc1cccc(CN(C)C(=O)c2nc3ccc(F)c(OCCc4ccc(C(=O)O)cc4)c3c(=O)[nH]2)c1 | > 20 | < 4.70 | – | – | – | – | –
CCc1cccc(CNC(=O)c2nc3ccc(F)c(COc4ccc(C(=O)O)cc4)c3c(=O)[nH]2)c1 | > 20 | 5.16 | – | – | – | – | –
O=C(O)c1ccc(COCc2cccc3nc(C(=O)NCc4cccc(C(F)(F)F)c4)[nH]c(=O)c23)cc1 | > 20 | 6.39 | 7 | 42 | – | – | –
O=C(O)c1ccc(COCc2cccc3nc(C(=O)NCc4ccccc4)[nH]c(=O)c23)cc1 | > 20 | 6.55 | – | – | – | – | –
CCc1ccnc(CNC(=O)c2nc3cccc(COCc4ccc(C(=O)O)cc4)c3c(=O)[nH]2)c1 | > 20 | 6.05 | – | – | – | – | –
CCc1cccc(CNC(=O)c2nc3cccc(COc4ccc(C(=O)O)cc4)c3c(=O)[nH]2)c1 | > 20 | < 4.70 | – | – | – | – | –
CCc1cccc(CNC(=O)c2nc3cccc(CSCc4ccc(C(=O)O)cc4)c3c(=O)[nH]2)c1 | > 20 | 5.26 | – | – | – | – | –
COc1cccc(CNC(=O)c2nc3ccc(F)c(OCCc4ccc(C(=O)O)cc4)c3c(=O)[nH]2)c1 | > 20 | 5.62 | – | – | – | – | –
CCc1cccc(CNC(=O)c2nc3ccc(F)c(OCCc4ccc(C(N)=O)cc4)c3c(=O)[nH]2)c1 | > 20 | < 4.70 | – | – | – | – | –

Structure (SMILES) | CC50 at 72 h [1] [µM] | pIC50 (Plasmodium falciparum) | CLH [2] [uL/ml.millig] | CLH [3] [uL/ml.millig] | CLH [4] [uL/ml.millig] | Papp A→B at 2 h, 20 µM [5] [×10⁻⁶ cm/s] | solubility kinetic [6] [µg/mL]
CCc1cncc(CNC(=O)c2nc3cccc(COCc4ccc(C(=O)O)cc4)c3c(=O)[nH]2)c1 | > 20 | 6.26 | 13 | 78 | – | – | 1.6 (≈ 3.39 µM)
O=C(O)c1ccc(CCOc2c(F)ccc3nc(C(=O)NCc4cccc(OCC5CC5)c4)[nH]c(=O)c23)cc1 | > 20 | 5.78 | – | – | – | – | –
CCc1cccc(CNC(=O)c2nc3c(OC)ccc(COCc4ccc(C(=O)O)cc4)c3c(=O)[nH]2)c1 | > 20 | 5.72 | – | – | – | – | –
CCc1cccc(CNC(=O)c2nc3ccc(F)c(OCCc4ccc(C(=O)O)cc4)c3c(=O)[nH]2)c1 | > 20 | 6.38 | – | 485 | 69 | 44 | 12.5 (≈ 25.5 µM)
O=C(O)c1ccc(CCOc2c(F)ccc3nc(C(=O)NCc4cccc(C5CC5)c4)[nH]c(=O)c23)cc1 | > 20 | 5.32 | – | – | – | – | –
CCc1ccc(CNC(=O)c2nc3cccc(COCc4ccc(C(=O)O)cc4)c3c(=O)[nH]2)cc1 | > 20 | 7.14 | – | – | – | – | –
CC(C)c1cccc(CNC(=O)c2nc3ccc(F)c(OCCc4ccc(C(=O)O)cc4)c3c(=O)[nH]2)c1 | > 20 | 5.94 | – | – | – | – | –
COc1cccc(CNC(=O)c2nc3ccc(F)c(OCCc4ccccc4)c3c(=O)[nH]2)c1 | > 20 | < 4.70 | – | – | – | – | –
CCc1cccc(CNC(=O)c2nc3cccc(COc4ccc(CC(=O)O)cc4)c3c(=O)[nH]2)c1 | > 20 | < 4.70 | – | – | – | – | –
CCc1cccc(C(C)NC(=O)c2nc3ccc(F)c(OCCc4ccc(C(=O)O)cc4)c3c(=O)[nH]2)c1 (stereo not drawn) | > 20 | 5.29 | – | – | – | – | –
CCc1cccc(CNC(=O)c2nc3c(COCc4ccc(C(=O)O)cc4)cccc3c(=O)[nH]2)c1 | > 20 | < 4.70 | – | – | – | – | –
CCc1cccc(CNC(=O)c2nc3c(F)ccc(COCc4ccc(C(=O)O)cc4)c3c(=O)[nH]2)c1 | > 20 | 7.27 | – | – | – | – | –
CCc1cccc(CNC(=O)c2nc3ccc(Br)c(COCc4ccc(C(=O)O)cc4)c3c(=O)[nH]2)c1 | > 20 | < 4.70 | – | – | – | – | –
CCc1cccc(C(C)NC(=O)c2nc3cccc(COCc4ccc(C(=O)O)cc4)c3c(=O)[nH]2)c1 (stereo not drawn) | > 20 | 5.23 | – | – | – | – | –
CCc1cccc(NC(=O)c2nc3ccc(F)c(OCCc4ccc(C(=O)O)cc4)c3c(=O)[nH]2)c1 | > 20 | 5.50 | – | – | – | – | –
CCc1cccc(CNC(=O)c2nc3ccc(Cl)c(COCc4ccc(C(=O)O)cc4)c3c(=O)[nH]2)c1 | > 20 | < 4.70 | – | – | – | – | –
CCc1cccc(CNC(=O)c2nc3cccc(COCc4cccc(C(=O)O)c4)c3c(=O)[nH]2)c1 | > 20 | 5.80 | – | – | – | – | –
CCc1cccc(CNC(=O)c2nc3cccc(COCc4ccc(C(N)=O)cc4)c3c(=O)[nH]2)c1 | > 20 | 6.51 | 83 | 636 | – | – | < 3.1
CCc1cccc(CNC(=O)c2nc3ccc(OC)c(COCc4ccc(C(=O)O)cc4)c3c(=O)[nH]2)c1 | > 20 | < 4.70 | – | – | – | – | –
CCc1cccc(CNC(=O)c2nc3ccc(F)c(COCc4ccc(C(=O)O)cc4)c3c(=O)[nH]2)c1 | > 20 | 5.35 | – | – | – | – | –
CCc1cccc(CNC(=O)c2nc3ccc(COCc4ccc(C(=O)O)cc4)cc3c(=O)[nH]2)c1 | > 20 | 5.79 | – | – | – | – | –
